In brackets after ≈: the same amount, converted by molar mass.
Key:
Streptococcus pneumoniae = experiment: Antibacterial activity against Streptococcus pneumoniae DAW27 after overnight incubation by microbroth dilution technique; type: functional
Method in brief: (§1)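 Two-fold serial broth dilutions per CLSI; inoculum about 10^5 CFU/mL; top final drug concentration 200 µg/mL; incubated aerobically overnight at 37°C. MIC read visually as the lowest concentration with no visible growth.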

[1] = Plasma protein binding in mouse at 10 uM after 4 hrs by LC/MS analysis; type: ADME, cell-free; settings: read-out: PPB (converted)
Method in brief: (§2)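 Compound at 10 µM (0.1% DMSO) in mouse or human plasma. Rapid equilibrium dialysis (MWCO 8K) against DPBS pH 7.4, 4 h at 37°C with orbital shaking. Both chambers matrix-matched, precipitated with acetonitrile containing warfarin internal standard, quantified by LC–MS. %Free = buffer/plasma × 100; %Bound = 100 − %Free.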

Streptococcus pyogenes = experiment: Antibacterial activity against Streptococcus pyogenes ATCC 700294 after overnight incubation by microbroth dilution technique; type: functional; method in brief: as §1
[2] = Half life in mouse liver microsomes; type: ADME, Microsome
Method in brief: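 Mouse liver microsomes at 0.6381 mg/mL protein in 0.1 M potassium phosphate pH 7.4 with EDTA. Reaction started with NADPH regenerating system at 37°C; six time points including 0, triplicate wells. Quenched in cold acetonitrile with warfarin internal standard, analysed by LC–MS. Half-life from a first-order least-squares fit.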

[3] = Apparent permeability of the compound from apical to basal side of human Caco2 cells at 50 umol/L after 2 hrs by UPLC/MS analysis; type: ADME, cell-based; settings: Caco-2
Method in brief: (§3)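 Caco-2 monolayers grown 7 days on Transwell inserts, washed with HBSS/HEPES pH 7.4. Compound at 50 µmol/L added apically or basolaterally, then 2 h at 37°C. Receiver side sampled and quantified by UPLC/MS. Papp = (dQ/dt)/(A×C0), triplicates.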

[4] = Plasma protein binding in human at 10 uM after 4 hrs by LC/MS analysis; type: ADME, cell-free; settings: read-out: PPB (converted); method in brief: as §2
Bacillus anthracis = experiment: Antibacterial activity against Bacillus anthracis Sterne 34F2 after overnight incubation by microbroth dilution technique; type: functional
Method in brief: (§4)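 Non-mycobacterial strains: two-fold serial dilutions in broth by CLSI microbroth dilution. Inoculum about 10^5 cfu/mL; top final drug concentration 200 µg/mL. Aerobic incubation at 37°C overnight. MIC read visually as the lowest concentration with no visible growth.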

Bacillus subtilis = experiment: Antibacterial activity against Bacillus subtilis ATCC 23857 after overnight incubation by microbroth dilution technique; type: functional; method in brief: as §4
Escherichia coli = experiment: Antibacterial activity against Escherichia coli K12 after overnight incubation by microbroth dilution technique; type: functional; settings: K-12; method in brief: as §4
[5] = Solubility of the compound at pH 7.4 after 18 hrs by UV spectrometry; type: physicochemical; settings: buffer, pH 7.4
Method in brief: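 10 mM DMSO stocks diluted 100-fold in system solution buffer pH 7.4 and held 18 h at room temperature. Filtered, diluted 1:1 with isopropanol and measured by UV (230–500 nm). Compared against a 600-fold diluted reference in buffer/isopropanol. Triplicates.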

Staphylococcus aureus = experiment: Antibacterial activity against Staphylococcus aureus ATCC 29213 after overnight incubation by microbroth dilution technique; type: functional; method in brief: as §1
[6] = Half life in human liver microsomes; type: ADME, Microsome
Enterococcus faecalis = experiment: Antibacterial activity against Enterococcus faecalis ATCC 3186 after overnight incubation by microbroth dilution technique; type: functional; method in brief: as §1
[7] = Apparent permeability of the compound from basal to apical side of human Caco2 cells at 50 umol/L after 2 hrs by UPLC/MS analysis; type: ADME, cell-based; settings: Caco-2; method in brief: as §3
[8] = Drug excretion in rat urine; type: ADME; settings: read-out: Drug excretion
[9] = Cmax in rat at 10 mg/kg, iv; type: ADME, organism-based; design: dose 10 mg/kg, route intravenous; settings: in vivo
Method in brief: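 Rats (n=5) given 10 mg/kg IV via femoral vein catheter. Vehicle was 2% ethanol/saline or 30% DMSO/30% propylene glycol/20% PEG 3000/20% saline, depending on compound. Serial plasma sampled 0–48 h and assayed by LC-MS/MS after acetonitrile precipitation. Cmax read by visual inspection of the concentration–time curve.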

[10] = Volume of distribution in rat; type: ADME, organism-based; settings: in vivo
Method in brief: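 Plasma concentration–time data from rats (n=5) after IV 10 mg/kg or oral 100 mg/kg. Samples taken 0.25–48 h and measured by LC-MS/MS. Non-compartmental analysis; Vd calculated as AUMC0-∞ × dose divided by the square of AUC0-∞.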

Rattus norvegicus [11] = experiment: Toxicity in Sprague-Dawley rat assessed as seizures at 10 mg/kg, iv; type: organism-based; design: dose 10 mg/kg, route intravenous; settings: in vivo
Method in brief: (§5)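 Observed during rat IV pharmacokinetic study (n=5). Single 10 mg/kg dose via femoral vein catheter, flushed with heparinized locking solution. Vehicle was 2% ethanol/saline or 30% DMSO/30% propylene glycol/20% PEG 3000/20% saline. Animals followed with serial blood sampling to 48 h.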

Rattus norvegicus [12] = experiment: Toxicity in Sprague-Dawley rat assessed as mortality at 10 mg/kg, iv; type: organism-based; design: dose 10 mg/kg, route intravenous; settings: in vivo; method in brief: as §5
[13] = Volume of distribution in Sprague-Dawley rat at 10 mg/kg, iv; type: ADME, organism-based; design: dose 10 mg/kg, route intravenous; settings: in vivo
Method in brief: (§6)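 Rats, n=5, given 10 mg/kg IV via femoral vein catheter. Vehicle was 2% ethanol/saline or 30% DMSO/30% propylene glycol/20% PEG 3000/20% saline, depending on compound. Plasma sampled 0–48 h and urine collected in intervals to 48 h; both assayed by LC-MS/MS after acetonitrile precipitation. Non-compartmental analysis: CL = dose/AUC0-∞; fe = cumulative unchanged urinary amount/dose.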

[14] = Half life in Sprague-Dawley rat at 10 mg/kg, iv; type: ADME, organism-based; design: dose 10 mg/kg, route intravenous; settings: in vivo; method in brief: as §6
[15] = Cmax in Sprague-Dawley rat at 10 mg/kg, iv; type: ADME, organism-based; design: dose 10 mg/kg, route intravenous; settings: in vivo; method in brief: as §6
Rattus norvegicus [16] = experiment: Oral bioavailability in Sprague-Dawley rat at 100 mg/kg; type: ADME, organism-based; settings: in vivo
Method in brief: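 Fasted rats, n=5, dosed 100 mg/kg by oral gavage. Vehicle was 2% methanol, 60:40 PEG 3000/water or 10% vitamin E TPGS, depending on compound. Plasma sampled to 48 h and assayed by LC-MS/MS. F = (AUCoral×DoseIV)/(AUCIV×Doseoral), referenced to 10 mg/kg IV.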

[17] = Drug excretion in Sprague-Dawley rat urine at 10 mg/kg, iv; type: ADME, organism-based; design: dose 10 mg/kg, route intravenous; settings: read-out: Drug excretion; method in brief: as §6
[18] = Clearance in Sprague-Dawley rat at 10 mg/kg, iv; type: ADME, organism-based; design: dose 10 mg/kg, route intravenous; settings: in vivo; method in brief: as §6
[19] = AUC (0 to infinity) in Sprague-Dawley rat at 10 mg/kg, iv; type: ADME, organism-based; design: time infinity, dose 10 mg/kg, route intravenous; settings: plasma; method in brief: as §6
Rattus norvegicus [20] = experiment: Toxicity in Sprague-Dawley rat assessed as mortality at 100 mg/kg, po; type: organism-based; design: dose 100 mg/kg, route oral; settings: in vivo
Method in brief: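 Observed during rat oral pharmacokinetic study (n=5). Overnight-fasted animals, water ad libitum, received 100 mg/kg by oral gavage. Vehicle was compound-dependent: 2% methanol (sonicated), 60:40 PEG 3000/water, or 10% vitamin E TPGS. Animals followed with sampling to 48 h.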

Vero = experiment: Cytotoxicity against african green monkey Vero cells after 72 hrs by MTT assay; type: cell-based; settings: Chlorocebus sabaeus
Method in brief: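 Vero cells in DMEM with 10% FBS, seeded at ~10% confluency and left to adhere overnight. Two-fold serial dilutions applied for 72 h at 37°C, 5% CO2. MTT read-out at 570 nm after overnight solubilization.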

CN1CCN(c2ccc(C3CC(c4ccc([N+](=O)[O-])o4)=NO3)cn2)C(=O)C1 (centres undefined)
MIC (Streptococcus pneumoniae): 50 µg/mL (≈ 135 µM) | fraction unbound at 4 h, 10 µM [1]: 0.402 | MIC (Streptococcus pyogenes): 50 µg/mL (≈ 135 µM) | half-life [2]: 0.35 h | Papp A→B at 2 h, 50 µM [3]: 36.6 ×10⁻⁶ cm/s | fraction unbound at 4 h, 10 µM [4]: 0.511 | MIC (Bacillus anthracis): 25 µg/mL (≈ 67.3 µM) | MIC (Bacillus subtilis): 25 µg/mL (≈ 67.3 µM) | MIC (Escherichia coli): 50 µg/mL (≈ 135 µM) | solubility at 18 h [5]: 28.9 µg/mL (≈ 77.8 µM) | MIC (Staphylococcus aureus): 12.5 µg/mL (≈ 33.7 µM) | half-life [6]: 4.24 h | MIC (Enterococcus faecalis): 100 µg/mL (≈ 269 µM) | Papp B→A at 2 h, 50 µM [7]: 33.3 ×10⁻⁶ cm/s

O=C1COCCN1c1ccc(C2CC(c3ccc([N+](=O)[O-])o3)=NO2)cc1 (centres undefined)
MIC (Streptococcus pneumoniae): 200 µg/mL (≈ 560 µM) | fraction unbound at 4 h, 10 µM [1]: 0.34 | MIC (Streptococcus pyogenes): 100 µg/mL (≈ 280 µM) | half-life [2]: 1.4 h | Papp A→B at 2 h, 50 µM [3]: 12.6 ×10⁻⁶ cm/s | fraction unbound at 4 h, 10 µM [4]: 0.357 | MIC (Bacillus anthracis): 25 µg/mL (≈ 70 µM) | MIC (Bacillus subtilis): 6.25 µg/mL (≈ 17.5 µM) | MIC (Escherichia coli): 25 µg/mL (≈ 70 µM) | solubility at 18 h [5]: 25.9 µg/mL (≈ 72.4 µM) | MIC (Staphylococcus aureus): 6.25 µg/mL (≈ 17.5 µM) | half-life [6]: 10 h | MIC (Enterococcus faecalis): > 200 µg/mL | Papp B→A at 2 h, 50 µM [7]: 56.5 ×10⁻⁶ cm/s

CN1CCN(c2ccc(C3CC(c4ccc([N+](=O)[O-])o4)=NO3)cc2F)C(=O)C1 (centres undefined)
MIC (Streptococcus pneumoniae): 50 µg/mL (≈ 129 µM) | fraction unbound at 4 h, 10 µM [1]: 0.172 | MIC (Streptococcus pyogenes): 50 µg/mL (≈ 129 µM) | half-life [2]: 0.62 h | Papp A→B at 2 h, 50 µM [3]: 27 ×10⁻⁶ cm/s | fraction unbound at 4 h, 10 µM [4]: 0.391 | MIC (Bacillus anthracis): 25 µg/mL (≈ 64.4 µM) | MIC (Escherichia coli): 200 µg/mL (≈ 515 µM) | solubility at 18 h [5]: 29.2 µg/mL (≈ 75.2 µM) | MIC (Staphylococcus aureus): 6.25 µg/mL (≈ 16.1 µM) | half-life [6]: 4.81 h | MIC (Enterococcus faecalis): 100 µg/mL (≈ 257 µM) | Papp B→A at 2 h, 50 µM [7]: 38.6 ×10⁻⁶ cm/s

CC(=O)NC[C@H]1CN(c2ccc(N3CCOCC3)c(F)c2)C(=O)O1 [LINEZOLID]
dose excreted [8]: 73% | Cmax [9]: 15000 ng/mL | Vd [10]: 0.72 L/kg

O=[N+]([O-])c1ccc(C2=NOC(c3ccc(N4CCOCC4)nc3)C2)o1 (centres undefined)
Activity (Rattus norvegicus [11]): Non-toxic | Activity (Rattus norvegicus [12]): Non-toxic | fraction unbound at 4 h, 10 µM [1]: 0.047 | Vd [13]: 2.86 L/kg | half-life [14]: 0.72 h | Cmax [15]: 2730 ng/mL | MIC (Streptococcus pyogenes): 25 µg/mL (≈ 72.6 µM) | F (Rattus norvegicus [16]): 47.9% | dose excreted [17]: 0.02% | clearance [18]: 50.3 mL/min/kg | half-life [2]: 1.23 h | Papp A→B at 2 h, 50 µM [3]: 6.47 ×10⁻⁶ cm/s | AUC(0-inf) [19]: 3360 ng·h/mL | fraction unbound at 4 h, 10 µM [4]: 0.033 | MIC (Bacillus anthracis): 25 µg/mL (≈ 72.6 µM) | Activity (Rattus norvegicus [20]): Non-toxic | MIC (Escherichia coli): > 200 µg/mL | solubility at 18 h [5]: 14.1 µg/mL (≈ 40.9 µM) | MIC (Staphylococcus aureus): 12.5 µg/mL (≈ 36.3 µM) | half-life [6]: 3.37 h | IC50 (Vero): 3.2 µg/mL (≈ 9.29 µM) | Papp B→A at 2 h, 50 µM [7]: 14.2 ×10⁻⁶ cm/s

O=C1COCCN1c1ccc(C2CC(c3ccc([N+](=O)[O-])o3)=NO2)cn1 (centres undefined)
MIC (Streptococcus pneumoniae): 50 µg/mL (≈ 140 µM) | fraction unbound at 4 h, 10 µM [1]: 0.411 | half-life [2]: 1.01 h | Papp A→B at 2 h, 50 µM [3]: 8.61 ×10⁻⁶ cm/s | fraction unbound at 4 h, 10 µM [4]: 0.398 | MIC (Bacillus anthracis): 25 µg/mL (≈ 69.8 µM) | MIC (Bacillus subtilis): 12.5 µg/mL (≈ 34.9 µM) | MIC (Escherichia coli): 25 µg/mL (≈ 69.8 µM) | solubility at 18 h [5]: 21.9 µg/mL (≈ 61.2 µM) | MIC (Staphylococcus aureus): 12.5 µg/mL (≈ 34.9 µM) | half-life [6]: 1.52 h | MIC (Enterococcus faecalis): > 200 µg/mL | Papp B→A at 2 h, 50 µM [7]: 45.7 ×10⁻⁶ cm/s

Reference: ChEMBL document CHEMBL2146426, “Antitubercular nitrofuran isoxazolines with improved pharmacokinetic properties” (Bioorg Med Chem, 2012)
